This sample holds only a part of the variants without activity.
B1: tRNA (parent)
chain: GUUCCGUUGGCGUAAUGGUAACGCGUCUCCCUCCUAAGGAGAAGACUGCGGGUUCGAGUCCCGUACGGAACG

Variants of: B1
Experiment: yeast fitness relative to wild type (ratio to wild type); higher = fitter; tRNA-Arg(CCU), competitive growth, 37 C, YPD
In short: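 The tRNA-Arg(CCU) gene variants were made by chemical synthesis with a 3% per-site mutation rate at 69 sites and inserted at the native genomic locus of Saccharomyces cerevisiae. After pooling, the strains were competed in YPD at 37°C for 24 hours in six parallel replicates. Gene amplicons from the start population and each end population were read by 100-nucleotide paired-end sequencing, and Darwinian fitness relative to wild type was taken from genotype frequency changes. Genotypes needed ≥ 100 starting reads, and estimates < 0.5 were set to 0.5.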

First: U2A U47C C66U
Second: C5G U8C G12A U28A A65G
The yeast fitness of the first is higher: 0.683 for the first, at most 0.5 for the second.

Compared with U8G A36C U53C A69G, U54C C61G is higher in yeast fitness: at most 0.5 for the first, 0.713 for the second.

Compared with C5G U32A A57G, C24U G48U is higher in yeast fitness: 0.549 for the first, 0.783 for the second.

Going from C11G C29A A43C C66A to A37G G68A, the yeast fitness rises from at most 0.5 to 0.88.

U8G G12A A20G and C4A G6A C11A C22U C29U C55A cannot be ordered by yeast fitness: at most 0.5 for the first, at most 0.5 for the second.

A45U U54C C66G G67C and C27G U32G A42C cannot be ordered by yeast fitness: at most 0.5 for the first, at most 0.5 for the second.

U2A C5A C30U A69U and C4A A37U G51A cannot be ordered by yeast fitness: at most 0.5 for the first, at most 0.5 for the second.

Going from A15G A36U C55A A57C to G10C C34A A40G A69U, the yeast fitness falls from 0.579 to 0.552.

Going from U7A C34G A40C A57U to C11U U35C A36U C46U, the yeast fitness rises from at most 0.5 to 0.75.

C5A A15C C30A A42U C55U C66A and U8C G9C A21C C24G U32G G38A cannot be ordered by yeast fitness: at most 0.5 for the first, at most 0.5 for the second.

First: C4G U16C C27G A40G G48A C55A A57C
Second: U26G C29A C30G C31G U59A
The yeast fitness of the first is lower: at most 0.5 for the first, 0.533 for the second.

Going from A20C G50A to A36U C55G, the yeast fitness falls from 0.861 to at most 0.5.

Compared with A21C G25C U26G A70C, C11A A21U is higher in yeast fitness: at most 0.5 for the first, 0.606 for the second.

G9A A21U A36G A40C U47C and C5G A20U C66U A69U cannot be ordered by yeast fitness: at most 0.5 for the first, at most 0.5 for the second.

Going from C31U A43U to C11U C62U, the yeast fitness falls from 1.11 to 0.943.

First: A14G C60A
Second: C33G G52C C61U U64C
The yeast fitness of the first is higher: 0.523 for the first, at most 0.5 for the second.

A20U C30G C33U C55A and C31A C33U G41C G67C cannot be ordered by yeast fitness: at most 0.5 for the first, at most 0.5 for the second.

G12C C27G C30A and G50A C62A G68A cannot be ordered by yeast fitness: at most 0.5 for the first, at most 0.5 for the second.

C27G C31A A37C G50A C61G and G10A A15G A42C G50C cannot be ordered by yeast fitness: at most 0.5 for the first, at most 0.5 for the second.

C5G A20C C24U G68A and U13C A20G C49U C66U A70C cannot be ordered by yeast fitness: at most 0.5 for the first, at most 0.5 for the second.

First: U32A U35A A42U
Second: U13A A14U A40C
The yeast fitness of the first is lower: at most 0.5 for the first, 0.556 for the second.

First: U7C C31G C34U A57U
Second: C11U A57G A69U
The yeast fitness of the first is lower: at most 0.5 for the first, 0.718 for the second.

First: U2A C11G
Second: C27U A36G A37G G56C
The yeast fitness of the first is higher: 0.647 for the first, at most 0.5 for the second.

Compared with U19G C22U C31U A40U, U3A C4U U7A C24U C60U is lower in yeast fitness: 0.586 for the first, at most 0.5 for the second.

Compared with U8A G44A, A20G U47G G68U is lower in yeast fitness: 0.644 for the first, at most 0.5 for the second.

First: C4U C31U C55G A70C
Second: U2A A14U
The yeast fitness of the first is lower: at most 0.5 for the first, 0.682 for the second.

C31U A36U A43C C55G and A20U G23A U28C C31U G39A G56A cannot be ordered by yeast fitness: at most 0.5 for the first, at most 0.5 for the second.

A20C C24G G39C G68C and C11G C27U A43C A65G cannot be ordered by yeast fitness: at most 0.5 for the first, at most 0.5 for the second.

First: C11U A15G A36U A43U C46G C62A
Second: U3A A15U U28G C55A A70U
The yeast fitness of the first is lower: 0.635 for the first, 0.779 for the second.

A20C A21G G23A C66A and C11A U13G C27G cannot be ordered by yeast fitness: at most 0.5 for the first, at most 0.5 for the second.

Compared with C34A A69U, C11U C22G C62U A70C is lower in yeast fitness: 0.858 for the first, at most 0.5 for the second.

C4U C24A C31A A40U A42C C49A and U8G U16A G18C C22G cannot be ordered by yeast fitness: at most 0.5 for the first, at most 0.5 for the second.

First: A14G G58A A65U
Second: G9A A40C U54C
The yeast fitness of the first is higher: 0.782 for the first, 0.753 for the second.

First: G10C A14U C22U C24G U35C G56C U64A
Second: C22U C60U G67A
The yeast fitness of the first is lower: at most 0.5 for the first, 0.643 for the second.

Going from U28C A65C to G6A G9C C11G C34U G68A, the yeast fitness falls from 0.85 to 0.574.

Going from G38A A70G to U28C C33U G41A G52C, the yeast fitness falls from 0.998 to at most 0.5.

Compared with G6A C33U C34U C62G, C29U C34A A42U U47C is higher in yeast fitness: at most 0.5 for the first, 0.64 for the second.

U7C U28A C34U C61U and C5U A20U C55G G68A cannot be ordered by yeast fitness: at most 0.5 for the first, at most 0.5 for the second.

U19A A37U G41C G67A and U2C A15U A37G cannot be ordered by yeast fitness: at most 0.5 for the first, at most 0.5 for the second.

First: G38A U47G
Second: C22U C33G G41C G56C G58A G63C A65U
The yeast fitness of the first is higher: 0.574 for the first, at most 0.5 for the second.

Compared with U2A A20G A69C, A21U C27G C30A is lower in yeast fitness: 0.688 for the first, 0.514 for the second.

U3A G38A A57U C62U and U28A C31U U32A C55U cannot be ordered by yeast fitness: at most 0.5 for the first, at most 0.5 for the second.
